From ChEMBL document CHEMBL3585325, “Discovery of (1R,2S)-2-{[(2,4-Dimethylpyrimidin-5-yl)oxy]methyl}-2-(3-fluorophenyl)-N-(5-fluoropyridin-2-yl)cyclopropanecarboxamide (E2006): A Potent and Efficacious Oral Orexin Receptor Antagonist” (J Med Chem, 2015)
In brackets after ≈: the same amount, converted by molar mass.

Experiments:
CYP3A = CYP3A (Homo sapiens, UniProt P08684+P20815+P24462+Q9HB55); assay: Time dependent inhibition of CYP3A in human liver microsomes assessed as enzyme activity using midazolam as substrate at 10 uM incubated for 30 mins prior to substrate addition for 10 mins by LC-MS/MS analysis; type: ADME; parameters: scale not given: the % may be the effect or the level left; conditions: probe midazolam, read-out: Activity
Method in brief: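 Test compound at 10 μM preincubated 30 min at 37 °C with human liver microsomes (0.2 mg/mL), with or without an NADPH-generating system. Mixture then diluted 10-fold into a marker-substrate cocktail plus NADPH system and incubated 10 min at 37 °C. Midazolam served as the CYP3A probe. Metabolites measured by LC−MS/MS. Result is the residual activity with NADPH relative to without, as % of control.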

Orexin receptor type 2 = biological target: T1, Orexin receptor type 2 (Homo sapiens, UniProt O43614); assay: Binding affinity to human OX2R by radioligand displacement binding assay
T1 sequence (O43614 whole entry): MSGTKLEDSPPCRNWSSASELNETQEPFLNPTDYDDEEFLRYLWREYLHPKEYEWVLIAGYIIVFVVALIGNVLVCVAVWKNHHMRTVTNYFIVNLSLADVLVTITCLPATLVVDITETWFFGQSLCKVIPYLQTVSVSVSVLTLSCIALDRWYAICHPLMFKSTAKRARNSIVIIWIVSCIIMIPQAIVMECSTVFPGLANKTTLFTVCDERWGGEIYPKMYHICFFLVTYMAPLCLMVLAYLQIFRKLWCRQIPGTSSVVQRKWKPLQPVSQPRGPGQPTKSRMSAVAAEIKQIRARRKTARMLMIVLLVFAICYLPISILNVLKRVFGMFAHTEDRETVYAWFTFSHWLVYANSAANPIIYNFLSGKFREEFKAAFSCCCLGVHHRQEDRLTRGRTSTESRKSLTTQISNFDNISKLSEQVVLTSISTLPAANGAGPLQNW

[1] = Aqueous solubility of the compound in Dulbecco's phosphate buffered saline at pH 7.4 by DMSO solution precipitation method; type: physicochemical
Method in brief: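 Solubility in Dulbecco's PBS at pH 7.4, measured at room temperature by precipitation from a DMSO solution.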

[2] = Activity at P-gp (unknown origin) assessed as corrected flux ratio; type: ADME; conditions: human
Method in brief: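 Reported as corrected flux ratio, i.e. the MDR1 flux ratio divided by the PK1 flux ratio.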

[3] = biological target: T2, Orexin/Hypocretin receptor type 1 (Homo sapiens, UniProt O43613); assay: Binding affinity to human OX1R by radioligand displacement binding assay
T2 sequence (O43613 whole entry): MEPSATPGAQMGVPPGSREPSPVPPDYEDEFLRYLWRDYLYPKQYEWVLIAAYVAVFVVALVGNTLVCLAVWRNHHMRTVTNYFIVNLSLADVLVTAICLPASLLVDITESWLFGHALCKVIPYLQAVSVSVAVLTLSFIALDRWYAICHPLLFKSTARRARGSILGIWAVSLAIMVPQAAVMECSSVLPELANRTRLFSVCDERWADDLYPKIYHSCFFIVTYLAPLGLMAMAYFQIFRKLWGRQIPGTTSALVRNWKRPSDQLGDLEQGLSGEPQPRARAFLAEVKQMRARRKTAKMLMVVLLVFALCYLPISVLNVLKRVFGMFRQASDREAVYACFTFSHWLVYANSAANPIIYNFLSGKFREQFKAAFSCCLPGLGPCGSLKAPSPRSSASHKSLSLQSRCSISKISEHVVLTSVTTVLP
Method in brief: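 Ki values come from single experiments run in triplicate.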

[4] = biological target: Voltage-gated inwardly rectifying potassium channel KCNH2 (Homo sapiens, UniProt Q12809); assay: Inhibition of human ERG
Mus musculus = assay: Sleep promoting activity in C57BL/6NCrlCrlj mouse assessed as reduction in wakefulness time at 30 mg/kg, po administered immediately prior to beginning of dark cycle measured during first 3 hrs after drug administration by electroencephalogram/electromyogram analysis (reference value: 116.7 min); type: functional
Method in brief: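 Male C57BL/6NCrlCrlj mice implanted with EEG/EMG electrodes were dosed orally in 10% Cremophor EL, 5% DMSO in saline just before lights-off (ZT12) and recorded from ZT12 to ZT20. Group sizes were n=6 dosed and n=7 vehicle. Stages were scored by software with blinded visual confirmation; cumulative first-3-h times are mean with SEM. Dunnett's test was run after one-way ANOVA.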

Sequence of Voltage-gated inwardly rectifying potassium channel KCNH2 (Q12809 whole entry): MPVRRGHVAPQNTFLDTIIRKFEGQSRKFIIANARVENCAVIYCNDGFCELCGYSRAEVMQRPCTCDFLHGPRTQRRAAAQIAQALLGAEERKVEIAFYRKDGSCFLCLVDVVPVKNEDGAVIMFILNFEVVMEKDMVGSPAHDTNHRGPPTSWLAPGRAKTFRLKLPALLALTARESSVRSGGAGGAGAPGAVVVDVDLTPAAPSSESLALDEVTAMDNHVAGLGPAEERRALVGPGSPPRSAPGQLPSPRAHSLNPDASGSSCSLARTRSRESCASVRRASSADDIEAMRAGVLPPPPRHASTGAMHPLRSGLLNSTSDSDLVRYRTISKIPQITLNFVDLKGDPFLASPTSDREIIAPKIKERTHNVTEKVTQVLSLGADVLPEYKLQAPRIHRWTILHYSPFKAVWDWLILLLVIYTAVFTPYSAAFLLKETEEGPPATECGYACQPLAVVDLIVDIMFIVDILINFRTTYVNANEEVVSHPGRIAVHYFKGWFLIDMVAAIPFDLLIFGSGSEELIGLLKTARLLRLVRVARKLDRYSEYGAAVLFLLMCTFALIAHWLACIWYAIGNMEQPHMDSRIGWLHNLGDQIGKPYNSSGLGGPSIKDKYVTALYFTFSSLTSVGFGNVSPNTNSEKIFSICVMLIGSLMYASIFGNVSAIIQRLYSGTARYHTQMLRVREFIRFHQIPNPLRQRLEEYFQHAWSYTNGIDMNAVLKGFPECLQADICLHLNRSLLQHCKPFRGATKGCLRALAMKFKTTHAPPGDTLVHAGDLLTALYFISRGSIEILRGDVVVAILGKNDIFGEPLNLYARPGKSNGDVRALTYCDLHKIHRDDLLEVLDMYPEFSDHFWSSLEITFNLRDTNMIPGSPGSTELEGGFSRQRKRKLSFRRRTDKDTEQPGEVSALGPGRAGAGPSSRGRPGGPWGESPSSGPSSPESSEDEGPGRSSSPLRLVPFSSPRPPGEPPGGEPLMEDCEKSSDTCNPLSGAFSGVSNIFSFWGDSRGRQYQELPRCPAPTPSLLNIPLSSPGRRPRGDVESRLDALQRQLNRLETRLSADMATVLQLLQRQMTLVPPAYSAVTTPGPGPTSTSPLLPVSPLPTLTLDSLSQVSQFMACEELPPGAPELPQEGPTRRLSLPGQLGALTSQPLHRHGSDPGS

SMILES | activity at 10 min, 10 µM (CYP3A) [%] | Ki (Orexin receptor type 2) [nM] | solubility kinetic [1] [µM] | Ratio [2] | Ki [3] [nM] | IC50 [4] [nM] | Time (Mus musculus) [min]
COCc1nc(C)ncc1OC[C@@]1(c2ccccc2)C[C@H]1C(=O)Nc1ccc(C#N)cn1 | 92 | 9 | 93 (≈ 39.9 µg/mL) | 4 | 43 | – | –
Cc1ncc(OC[C@@]2(c3ccccc3F)C[C@H]2C(=O)Nc2ccc(F)cn2)c(C)n1 | 77 | 17 | – | 1.4 | 81 | 5900 | –
Cc1ncc(OC[C@@]2(c3ccc(F)cc3)C[C@H]2C(=O)Nc2ccc(F)cn2)c(C)n1 | 85 | 8 | – | 1.3 | 39 | 2200 | –
Cc1cnc(OC[C@@]2(c3ccccc3)C[C@H]2C(=O)Nc2ccc(C#N)cn2)c(C)n1 | 97 | 21 | 47 (≈ 18.8 µg/mL) | 1.3 | 73 | – | –
COc1cc(NC(=O)[C@@H]2C[C@@]2(COc2cnc(C)nc2C)c2ccccc2)ncc1F | 86 | 6 | – | 1.6 | 3 | – | –
Cc1ncc(OC[C@@]2(c3ccccc3)C[C@H]2C(=O)Nc2ccncc2)c(C)n1 | 110 | 163 | – | 6 | 1580 | – | –
Cc1ncc(OC[C@@]2(c3ccccc3)C[C@H]2C(=O)Nc2ccc(Cl)cn2)c(C)n1 | 88 | 2 | – | 1.3 | 39 | – | 68.2
CCn1cc(OC[C@]2(c3ccccc3)C[C@@H]2C(=O)Nc2ccc(C#N)cn2)c(C)n1 | – | > 2000 | – | – | > 2000 | – | –
CCc1nc(C)ncc1OC[C@@]1(c2ccccc2)C[C@H]1C(=O)Nc1ccc(C#N)cn1 | 91 | 7 | 44 (≈ 18.2 µg/mL) | 2.1 | 121 | – | –
Cc1ncc(OC[C@@]2(c3ccc(F)c(F)c3)C[C@H]2C(=O)Nc2ccc(F)cn2)c(C)n1 | 75 | 4 | – | – | 14 | – | –
CCn1cc(OCC2(c3ccccc3)CC2C(=O)Nc2ccc(C#N)cn2)c(C)n1 (racemic) | 84 | 10 | 78 (≈ 31.3 µg/mL) | 1.5 | 391 | – | –
Cc1ncc(OC[C@@]2(c3ccccc3)C[C@H]2C(=O)Nc2cccc(F)n2)c(C)n1 | 94 | 56 | – | 1.4 | 138 | – | –
Cc1ncc(OC[C@@]2(c3ccccc3)C[C@H]2C(=O)Nc2ccc(F)cn2)c(C)n1 | 87 | 7 | 92 (≈ 36.1 µg/mL) | 1.7 | 137 | 7700 | 72.3
Cc1ccc(NC(=O)[C@@H]2C[C@@]2(COc2cnc(C)nc2C)c2ccccc2)nc1 | 22 | 34 | – | 1.3 | 124 | – | –
Cc1ncc(OC[C@@]2(c3ccccc3)C[C@H]2C(=O)Nc2ccc(C#N)cn2)c(C)n1 | 96 | 49 | 80 (≈ 32 µg/mL) | 2.7 | 2490 | – | –
Cc1ncc(OC[C@@]2(c3ccccc3)C[C@H]2C(=O)Nc2cccnc2)c(C)n1 | 104 | 50 | – | 4.4 | 391 | – | –
Cc1ncc(OC[C@@]2(c3cc(F)cc(F)c3)C[C@H]2C(=O)Nc2ccc(F)cn2)c(C)n1 | 62 | 3 | – | 1.5 | 7 | 4800 | –
Cc1cc(OCC2(c3ccccc3)CC2C(=O)Nc2ccc(C#N)cn2)cc(C)n1 (racemic) | 94 | > 2000 | – | – | > 2000 | – | –
CCn1cc(OC[C@@]2(c3ccccc3)C[C@H]2C(=O)Nc2ccc(C#N)cn2)c(C)n1 | 93 | 8 | 64 (≈ 25.7 µg/mL) | 0.9 | 171 | – | –
Cc1ncc(OC[C@@]2(c3cccc(F)c3)C[C@H]2C(=O)Nc2cc(C)c(F)cn2)c(C)n1 | 83 | 4 | 46 (≈ 19.5 µg/mL) | 1.4 | 2 | > 10000 | –
Cc1ncc(OC[C@@]2(c3ccccc3)C[C@H]2C(=O)Nc2cc(C)c(F)cn2)c(C)n1 | 89 | 4 | 51 (≈ 20.7 µg/mL) | – | 6 | – | 67.1
Cc1ccnc(NC(=O)[C@@H]2C[C@@]2(COc2cnc(C)nc2C)c2ccccc2)c1 | 90 | 29 | – | 1.5 | 224 | – | –
Cc1nn(C)cc1OCC1(c2ccccc2)CC1C(=O)Nc1ccc(C#N)cn1 (racemic) | 85 | 204 | 85 (≈ 32.9 µg/mL) | – | > 2000 | – | –
Cc1ncc(OC[C@@]2(c3ccccc3)C[C@H]2C(=O)Nc2ccccn2)c(C)n1 | 99 | 80 | – | 1.9 | 1020 | – | –
Cc1ccc(OCC2(c3ccccc3)CC2C(=O)Nc2ccc(C#N)cn2)c(C)n1 (racemic) | 34 | 222 | 22 (≈ 8.77 µg/mL) | – | 938 | – | –
